Reference: ChEMBL document CHEMBL4382247, “A novel series of napabucasin derivatives as orally active inhibitors of signal transducer and activator of transcription 3 (STAT3)” (Eur J Med Chem, 2019)
Values after ≈ are worked out from the molar mass of the structure shown. Active and inactive are the calls of the source. The rule behind the calls is not given here.

What was measured:
[1] = Toxicity in BALB/c mouse implanted with mouse CT26 cells assessed as change in body weight at 50 mg/kg, po administered once daily; type: organism-based; settings: in vivo
Summary of the method: (§1)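 Mice bearing subcutaneous CT-26 tumours, five per group, given 50mg/kg orally each day in 5% NMP/PEG 400, with an equal-volume vehicle control group. Body weight and behaviour monitored over the treatment period.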

[2] = Toxicity in BALB/c mouse implanted with mouse CT26 cells assessed as effect on spleen morphology by measuring necrosis at 50 mg/kg, po administered once daily by H and E staining based histopathological analysis; type: organism-based; settings: in vivo
Summary of the method: (§2)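 CT-26 subcutaneous flank tumour model in male BALB/c mice, five per group, dosed orally at 50mg/kg daily in 5% NMP/95% PEG 400 versus vehicle. After treatment, heart, liver, spleen, lung and kidney collected, sectioned and stained with H&E for histological examination.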

[3] = Toxicity in BALB/c mouse implanted with mouse CT26 cells assessed as effect on kidney morphology by measuring cell inflammation at 50 mg/kg, po administered once daily by H and E staining based histopathological analysis; type: organism-based; settings: in vivo; summary of the method: as §2
[4] = Toxicity in BALB/c mouse implanted with mouse CT26 cells assessed as effect on lung morphology by measuring necrosis at 50 mg/kg, po administered once daily by H and E staining based histopathological analysis; type: organism-based; settings: in vivo; summary of the method: as §2
[5] = Toxicity in BALB/c mouse implanted with mouse CT26 cells assessed as effect on kidney morphology by measuring necrosis at 50 mg/kg, po administered once daily by H and E staining based histopathological analysis; type: organism-based; settings: in vivo; summary of the method: as §2
PC-3 = assay: Antiproliferative activity against human PC3 cells after 72 hrs by MTT assay; type: functional, cell-based; settings: PC-3, 72 h
Summary of the method: (§3)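 Cells seeded at 5 × 10^3 per well and cultured 24 h before compound addition at varied concentrations, then grown a further 72 h; 0.5% DMSO as solvent control. MTT (5mg/ml solution) added for 4 h, formazan dissolved in DMSO, absorbance read at 570nm. Each treatment in triplicate; Mean ± SD.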

[6] = Toxicity in BALB/c mouse implanted with mouse CT26 cells assessed as behavioral alteration at 50 mg/kg, po administered once daily; type: organism-based; settings: in vivo; summary of the method: as §1
CT26 [7] = assay: Antiproliferative activity against mouse CT26 cells after 72 hrs by MTT assay; type: functional, cell-based; settings: CT26, 72 h; summary of the method: as §3
[8] = target: T1, Signal transducer and activator of transcription 3 (Homo sapiens, UniProt P40763); assay: Inhibition of biotin-labelled DNA probe binding to recombinant N-terminal FLAG-tagged STAT3 (unknown origin) expressed in HEK293 cells at 100 to 200 nM by EMSA; type: cell-based
T1 sequence (P40763 whole entry): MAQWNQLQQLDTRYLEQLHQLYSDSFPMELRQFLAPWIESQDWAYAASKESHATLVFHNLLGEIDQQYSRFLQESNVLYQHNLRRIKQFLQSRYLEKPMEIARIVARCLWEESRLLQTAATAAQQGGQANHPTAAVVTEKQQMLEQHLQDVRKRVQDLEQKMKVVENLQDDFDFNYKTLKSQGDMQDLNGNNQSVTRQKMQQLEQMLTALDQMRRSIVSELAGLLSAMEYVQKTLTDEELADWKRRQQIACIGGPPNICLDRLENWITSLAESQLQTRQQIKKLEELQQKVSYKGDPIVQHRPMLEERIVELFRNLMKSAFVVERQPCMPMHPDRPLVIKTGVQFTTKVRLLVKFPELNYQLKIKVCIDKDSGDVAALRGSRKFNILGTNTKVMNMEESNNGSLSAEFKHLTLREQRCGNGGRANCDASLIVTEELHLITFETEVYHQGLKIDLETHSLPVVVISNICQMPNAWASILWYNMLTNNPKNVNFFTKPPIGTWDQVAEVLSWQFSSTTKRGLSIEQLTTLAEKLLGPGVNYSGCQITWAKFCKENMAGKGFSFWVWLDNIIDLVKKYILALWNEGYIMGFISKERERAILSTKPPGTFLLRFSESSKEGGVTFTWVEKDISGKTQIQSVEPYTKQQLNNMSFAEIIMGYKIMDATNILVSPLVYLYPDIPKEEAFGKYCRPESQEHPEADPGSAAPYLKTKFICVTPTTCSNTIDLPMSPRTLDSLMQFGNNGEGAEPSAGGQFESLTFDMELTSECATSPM
Summary of the method: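 HEK293T cells transiently transfected with N-terminal FLAG-STAT3 (10 µg per 10 cm dish) and harvested at 48 h. STAT3 purified on anti-FLAG magnetic beads and eluted with FLAG peptide (200 µg/mL). Chemiluminescent EMSA with biotin-labelled STAT3 probe, 5 µL protein and 1 µL probe per lane. Cold-probe and anti-STAT3 antibody lanes included.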

HepG2 [9] = assay: Decrease in total STAT3 level in human HepG2 cells at 400 nM after 24 hrs by Western blot analysis; type: ADME, cell-based; settings: hepg2, 24 h, 0.4 µM
Summary of the method: (§4)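 Cells treated 24 and 48 h. Lysed in RIPA with protease inhibitors, protein quantified by BCA, equal amounts run on 10% SDS-PAGE and transferred to PVDF. Blocked in 5% milk, probed overnight at 4 °C with anti-total STAT3, anti-p-STAT3 (Tyr705) and GAPDH antibodies. ECL detection.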

HT-29 [10] = assay: Potency index, ratio of napabucasin IC50 to test compound IC50 for human HT-29 cells; type: functional
[11] = target: T1, Signal transducer and activator of transcription 3; assay: Inhibition of STAT3 phosphorylation at Y705 residue in human HepG2 cells at 400 nM after 24 hrs by Western blot analysis; type: cell-based; summary of the method: as §4
[12] = Toxicity in BALB/c mouse implanted with mouse CT26 cells assessed as effect on spleen morphology by measuring edema at 50 mg/kg, po administered once daily by H and E staining based histopathological analysis; type: organism-based; settings: in vivo; summary of the method: as §2
U-251 [13] = assay: Potency index, ratio of napabucasin IC50 to test compound IC50 for human U251 cells; type: functional
[14] = Aqueous solubility of the compound in water at 2 mg after 24 hrs by HPLC analysis; type: physicochemical
Summary of the method: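 Aqueous solubility measured by HPLC against calibration standards at 15–125 µg/mL. Values are the mean of at least three determinations ± SD.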

[15] = Hepatotoxicity in BALB/c mouse implanted with mouse CT26 cells assessed as effect on liver morphology by measuring edema at 50 mg/kg, po administered once daily by H and E staining based histopathological analysis; type: toxicity, organism-based; settings: in vivo; summary of the method: as §2
U-251 [16] = assay: Decrease in total STAT3 level in human U251 cells at 200 nM after 24 hrs by Western blot analysis; type: ADME, cell-based; settings: u-251, 24 h, 0.2 µM; summary of the method: as §4
[17] = Hepatotoxicity in BALB/c mouse implanted with mouse CT26 cells assessed as effect on liver morphology by measuring cell inflammation at 50 mg/kg, po administered once daily by H and E staining based histopathological analysis; type: toxicity, organism-based; settings: in vivo; summary of the method: as §2
HT-29 [18] = assay: Antiproliferative activity against human HT-29 cells after 72 hrs by MTT assay; type: functional, cell-based; settings: HT-29, 72 h; summary of the method: as §3
CT26 [19] = assay: Potency index, ratio of napabucasin IC50 to test compound IC50 for mouse CT26 cells; type: functional
[20] = target: T1, Signal transducer and activator of transcription 3; assay: Binding affinity to recombinant N-terminal His-tagged STAT3 (unknown origin) expressed in baculovirus infected Sf9 insect cells by SPR analysis
Summary of the method: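 STAT3 made by baculovirus: bacmid generated in Sf9, virus amplified in Sf9, protein expressed in High Five cells. Purified on Ni-NTA and by gel filtration (>90% pure). Amine-coupled to a CM5 chip. Compound run at 18.75–600 nM in 5% DMSO/PBS on Biacore X100. KD taken from equilibrium fit.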

HepG2 [21] = assay: Decrease in total STAT3 level in human HepG2 cells at 400 nM after 24 to 48 hrs by sandwich-ELISA; type: ADME, cell-based; settings: hepg2, 0.4 µM
Summary of the method: (§5)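 Cells treated 24 or 48 h. Whole-cell lysates made in lysis buffer with protease inhibitor cocktail. Total STAT3 and p-STAT3 Y705 measured by sandwich ELISA. Three repeats; groups compared with control by paired t-test; means ± S.D.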

[22] = target: T1, Signal transducer and activator of transcription 3; assay: Inhibition of STAT3 phosphorylation at Y705 residue in human U251 cells at 200 nM after 24 to 48 hrs by sandwich-ELISA; type: cell-based; summary of the method: as §5
U-251 [23] = assay: Antiproliferative activity against human U251 cells after 72 hrs by MTT assay; type: functional, cell-based; settings: U-251, 72 h; summary of the method: as §3
[24] = Toxicity in BALB/c mouse implanted with mouse CT26 cells assessed as effect on kidney morphology by measuring edema at 50 mg/kg, po administered once daily by H and E staining based histopathological analysis; type: organism-based; settings: in vivo; summary of the method: as §2
HepG2 [25] = assay: Decrease in total STAT3 expression in human HepG2 cells at 400 nM after 24 hrs by DAPI staining based immunofluorescence microscopic analysis; type: ADME, cell-based; settings: hepg2, 24 h, 0.4 µM
Summary of the method: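 HepG2 cells treated 24 h, stained with the same anti-total STAT3 antibody as the blots, nuclei counterstained with DAPI. Imaged on an inverted microscope with a 20× objective.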

IC50 (PC-3): 4130 nM
IC50 (CT26 [7]): 140 nM
inhibition [8]: Active
inhibition [11]: Active
solubility at 24 h [14]: 201 µM (≈ 70.8 µg/mL)
IC50 (HT-29 [18]): 70 nM
Kd [20]: 110 nM
inhibition [22]: Active
IC50 (U-251 [23]): 220 nM
SMILES: O=C(NCCN1CCCCC1)c1cc2c(o1)C(=O)c1ccccc1C2=O
Activity [1]: Non-Toxic
Activity [2]: Non-Toxic
Activity [3]: Non-Toxic
Activity [4]: Non-Toxic
Activity [5]: Non-Toxic
Activity [6]: Non-Toxic
Activity (HepG2 [9]): Toxic
Ratio IC50 (HT-29 [10]): >10
Activity [12]: Non-Toxic
Ratio IC50 (U-251 [13]): >10
Activity [15]: Non-Toxic
Activity (U-251 [16]): Toxic
Activity [17]: Non-Toxic
Ratio IC50 (CT26 [19]): >10
Activity (HepG2 [21]): Toxic
Activity [24]: Non-Toxic
Activity (HepG2 [25]): Toxic
